Screens deposited in PubChem by several laboratories.
A selection: hits, their analogues and other compounds. The true share with any hit is near 3.8%.
ANO1 block – blocks the mouse calcium-activated chloride channel TMEM16A; HEK293 TMEM16A/YFP iodide influx fluorescence, ionomycin; normalized B-score (activity score, 25-100; higher = stronger inhibition) at 10 µM; AID 588511; hit rate 1.2% among 310,000; Q8BHY3;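 active = ratio plate-corrected score three or more library SD toward inhibition, starting fluorescence score within five deviations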;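 note: score derived from kinetic fluorescence span divided by baseline fluorescence per well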
Target sequence (Q8BHY3 whole entry, looked up): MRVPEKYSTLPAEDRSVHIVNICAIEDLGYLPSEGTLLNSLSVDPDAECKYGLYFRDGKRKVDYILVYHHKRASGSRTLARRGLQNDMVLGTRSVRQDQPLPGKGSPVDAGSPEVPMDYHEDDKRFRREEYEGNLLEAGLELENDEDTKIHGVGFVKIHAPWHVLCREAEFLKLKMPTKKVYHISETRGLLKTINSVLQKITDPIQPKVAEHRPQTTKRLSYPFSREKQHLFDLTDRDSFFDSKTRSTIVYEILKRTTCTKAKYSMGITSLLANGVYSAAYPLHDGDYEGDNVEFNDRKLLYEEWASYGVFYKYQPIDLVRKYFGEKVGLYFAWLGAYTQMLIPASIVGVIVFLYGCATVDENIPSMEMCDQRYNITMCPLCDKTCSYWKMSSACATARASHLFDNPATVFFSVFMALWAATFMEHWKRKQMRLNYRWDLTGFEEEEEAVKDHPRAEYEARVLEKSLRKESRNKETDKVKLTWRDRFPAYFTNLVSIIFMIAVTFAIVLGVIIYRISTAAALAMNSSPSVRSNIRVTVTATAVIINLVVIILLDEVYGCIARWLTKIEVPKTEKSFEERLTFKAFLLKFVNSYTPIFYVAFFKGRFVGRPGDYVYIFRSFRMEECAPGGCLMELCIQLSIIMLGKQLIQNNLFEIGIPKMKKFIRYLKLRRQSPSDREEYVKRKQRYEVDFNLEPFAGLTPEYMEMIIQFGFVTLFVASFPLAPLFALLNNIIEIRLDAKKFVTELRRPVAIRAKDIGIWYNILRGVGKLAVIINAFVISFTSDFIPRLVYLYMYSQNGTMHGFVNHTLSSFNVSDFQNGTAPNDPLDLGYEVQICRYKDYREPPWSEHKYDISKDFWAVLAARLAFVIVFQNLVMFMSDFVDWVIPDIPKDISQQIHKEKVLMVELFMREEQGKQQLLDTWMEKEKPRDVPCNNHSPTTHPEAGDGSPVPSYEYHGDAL
TMEM16A act – mouse TMEM16A channel activation, primary screen. Q8BHY3. HEK293 TMEM16A/YFP-H148Q/I152L, iodide quench fluorescence; hits give low values. B-score at 10 µM. hit rate 0.3% among 340,000;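 active = fluorescence-ratio B-score plate-corrected deviation score at least 3 library SD below zero, with starting fluorescence score within 5 deviations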;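 note: channel opened by trigger with iodide after compound preincubation; score built on the fluorescence ratio of max minus min over baseline; more negative score means more quench and so TMEM16A activation or potentiation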
MC4R barr agon – human MC4R agonism via beta-arrestin; P32245; U2OS MC4R beta-arrestin complementation, luminescence; percent of melanotan II response, DMSO zero; activation, % at 8.9 µM; hit rate 0.98% among 360,000; AID 540308;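 active = activation above a per-plate cutoff, the mean activation of sample wells on that plate plus 3 SD, cut at about 8% in these data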
MC4R antag cAMP – antagonists of human melanocortin 4 receptor (MC4R). P32245. MC4R-expressing cells, MTII-stimulated cAMP, LANCE TR-FRET. inhibition, % at 6.5 µM. hit rate 0.48% among 360,000;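 active = inhibition above its plate's cutoff, the mean of tested wells on that plate plus 3 SD, cut at about 29% in these data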;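 note: 0% = Melanotan II alone and 100% = Melanotan II plus saturating MCL0020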
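Material – human MC4R-expressing U2OS cells · Repeats – no replicates · Detection – TR-FRET with Eu-cAMP and labeled anti-cAMP, 671 nm · Times – compound 30 min, challenge 1 h, detection 1 h · Compound – single nominal compound dose of 6.5 µM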
Beta apoptosis – beta cell apoptosis inhibition | hit rate 0.8% among 300,000 | protection from apoptosis, % (concentration not given with the values) | INS-1E cytokine-induced death, ATP luminescence, 48 h; percent of positive-control rescue, neutral wells zero;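 active = Every replicate reaches about 75%, or at least half do and their mean reaches it too, limit read from the data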;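 note: 0% = cytokine-treated negative control wells and 100% = positive control rescue; higher means more ATP so stronger rescue from cytokine killing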
CSC inhib – cancer stem cell inhibition. cancer stem cell-like cells viability, luminescence. inhibition, % at 7.5 µM. hit rate 1.1% among 300,000. AID 2717; in the data active = inhibition above about 75%; tested in HMLE shEcad cells
TMEM16A reconf – TMEM16A (mouse) chloride channel inhibition, re-confirmation. hit rate 39% among 2,300. inhibition, % at 10 µM. shares compounds with ANO1 block. HEK293 TMEM16A/YFP-H148Q, iodide quench fluorescence; ionomycin added to raise cell calcium. AID 652189;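 active = mean duplicate percent inhibition, scaled so buffer wells are 0 and the reference blocker 100, over three buffer SD above buffer mean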
TMEM16A Ca cntr – calcium mobilization counter-screen hit for TMEM16A inhibitor series; shares compounds with ANO1 block; TMEM16A/YFP HEK293, Fluo4 calcium mobilization; calcium response (% of ionomycin), % at 10 µM; hit rate 2% among 2,300; AID 652231;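 active = duplicate-averaged calcium signal over 20% of the ionomycin maximum, relative to buffer baseline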;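 note: each well's signal is peak minus trough fluorescence divided by its pre-addition baseline; 0% = buffer wells and 100% = ionomycin wells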
YFP-HEK293 quench – parental YFP-HEK293 iodide quench counter-screen activity | shares compounds with ANO1 block | ionomycin | YFP ratio F(max-min)/F0 at 10 µM | 2,300 tested, under 10 active | AID 652233;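 active = yellow fluorescent protein signal ratio exceeding the buffer control mean by over 5 SD of those controls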;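 note: ratio is mean of duplicate wells from kinetic YFP trace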
ClC-1 rat inh – rat ClC-1 inhibition, TMEM16A specificity screen. shares compounds with ANO1 block. CHO ClC-1-YFP, iodide influx fluorescence quench; iodide control reads 0, buffer control 100. ratio percent, % at 10 µM. 2,300 tested, under 10 active. AID 652236;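 active = duplicate-mean ratio percent above the mean of iodide-only control wells, which defines zero, plus 5 of their SD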;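 note: higher percent means stronger block of ClC-1 iodide influx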
Active calls of the source: *.

What do the screens show for `O=C(Nc1ccn(CCCN2CCN(c3ccccn3)CC2)c(=O)n1)OCc1ccccc1`?
MC4R barr agon: -3; MC4R antag cAMP: 11

What do the screens show for `COC(=O)[C@@]12CCCN1[C@H](c1ccc(-c3ccc(Cl)c(Cl)c3)cc1)[C@H]1C(=O)N(C)C(=O)[C@H]12`?
ANO1 block: 100*; TMEM16A act: inactive; MC4R barr agon: -1; MC4R antag cAMP: 16; Beta apoptosis: 1; CSC inhib: -7; TMEM16A reconf: inactive; TMEM16A Ca cntr: inactive; YFP-HEK293 quench: -0.89; ClC-1 rat inh: 2

How did CCOC(=O)CNC(=O)C(NC(=O)C1CCC(C)CC1)C(C)CC (centres undefined) do in these assays?
ANO1 block: 25*; TMEM16A act: inactive; MC4R barr agon: -1; MC4R antag cAMP: 0; Beta apoptosis: -4; CSC inhib: -6; TMEM16A reconf: inactive; TMEM16A Ca cntr: inactive; YFP-HEK293 quench: -1.1; ClC-1 rat inh: -2

How did COc1ccc(C(CC(=O)O)NS(=O)(=O)c2ccc3c(c2)N(C(C)=O)CC(C)O3)cc1 (centres undefined) do in these assays?
ANO1 block: inactive; TMEM16A act: inactive; MC4R barr agon: -3; MC4R antag cAMP: 0; Beta apoptosis: 0; CSC inhib: -12

How did CC(=O)c1ccc(C(=O)N2CCC(CO)(Cc3cccc(C(F)(F)F)c3)CC2)cc1 do in these assays?
ANO1 block: 100*; TMEM16A act: inactive; MC4R barr agon: -3; MC4R antag cAMP: 14; Beta apoptosis: 8; CSC inhib: -10; TMEM16A reconf: inactive; TMEM16A Ca cntr: inactive; YFP-HEK293 quench: -1.2; ClC-1 rat inh: -6

What do the screens show for `Cc1ccc(N(O)C(=O)NCCCCNC(=O)N(O)c2ccc(C)cc2)cc1`?
ANO1 block: inactive; TMEM16A act: inactive; MC4R barr agon: -1; MC4R antag cAMP: 0; Beta apoptosis: -9; CSC inhib: -21

How did COc1ccc(NC(=O)NC23CC4(C)CC(C)(CC(C)(C4)C2)C3)cc1OC do in these assays?
ANO1 block: 25*; TMEM16A act: inactive; MC4R barr agon: 3; MC4R antag cAMP: 8; Beta apoptosis: 3; CSC inhib: 29; TMEM16A reconf: inactive; TMEM16A Ca cntr: inactive; YFP-HEK293 quench: -1.3; ClC-1 rat inh: 3

Results for C/C(=N\NC(=O)CSc1nc(C)[nH]c1[N+](=O)[O-])c1ccc(F)cc1 ?
ANO1 block: 100*; TMEM16A act: inactive; MC4R barr agon: 1; MC4R antag cAMP: 1; Beta apoptosis: -3; CSC inhib: -3; TMEM16A reconf: inactive; TMEM16A Ca cntr: inactive; YFP-HEK293 quench: -0.93; ClC-1 rat inh: -3

Results for O=C(CCSCCC(=O)NCc1ccco1)NCc1ccco1 ?
ANO1 block: inactive; Beta apoptosis: -1; CSC inhib: -9; TMEM16A reconf: inactive; TMEM16A Ca cntr: inactive; YFP-HEK293 quench: -0.98; ClC-1 rat inh: -11

What do the screens show for `CC(C)c1nnc(SCC(=O)N2CCc3ccccc32)n1C`?
ANO1 block: 100*; TMEM16A act: inactive; MC4R barr agon: -1; MC4R antag cAMP: 6; Beta apoptosis: -4; TMEM16A reconf: inactive; TMEM16A Ca cntr: inactive; YFP-HEK293 quench: -1; ClC-1 rat inh: -3

How did C#CCN(Cc1ccccc1)S(=O)(=O)C=C do in these assays?
Beta apoptosis: -13; CSC inhib: 16

What do the screens show for `C/C(=C\C(=O)c1ccc(C)cc1)NCc1ccc(F)cc1`?
ANO1 block: 100*; TMEM16A act: inactive; MC4R barr agon: -1; MC4R antag cAMP: 7; Beta apoptosis: -6; CSC inhib: -7; TMEM16A reconf: inactive; TMEM16A Ca cntr: inactive; YFP-HEK293 quench: -1; ClC-1 rat inh: -19

Results for O=S(=O)(NCCOCC(F)(F)C(F)F)c1ccc2oc3ccccc3c2c1 ?
ANO1 block: 25*; TMEM16A act: inactive; MC4R barr agon: 6; MC4R antag cAMP: 1; Beta apoptosis: 1; CSC inhib: 0; TMEM16A reconf: 24%*; TMEM16A Ca cntr: inactive; YFP-HEK293 quench: -0.92; ClC-1 rat inh: -12

What do the screens show for `Cc1ccc(CNC(=O)CNS(=O)(=O)c2ccc3c(c2)C(C)(C)C(=O)N3C)cc1`?
ANO1 block: inactive; TMEM16A act: inactive; MC4R barr agon: -2; MC4R antag cAMP: 7; Beta apoptosis: 1; CSC inhib: -7

Results for Cc1cccc(-n2ncc3c(NCc4ccccc4)ncnc32)c1 ?
ANO1 block: inactive; TMEM16A act: inactive; MC4R barr agon: 2; MC4R antag cAMP: -13; Beta apoptosis: 28; CSC inhib: 57

Results for CCc1ccc(-n2c(SCC(=O)NC3CCS(=O)(=O)C3)nc3ccccc3c2=O)cc1 (centres undefined) ?
TMEM16A act: inactive; MC4R barr agon: -2; MC4R antag cAMP: 4; Beta apoptosis: 3; CSC inhib: 5

How did CCOc1ccc(NC2=CC(=O)C(=O)c3ccccc32)cc1 do in these assays?
TMEM16A act: inactive; MC4R barr agon: -2; MC4R antag cAMP: -27

How did CCCCOCCCNC(=O)c1c(-c2ccccc2)noc1C do in these assays?
ANO1 block: 25*; TMEM16A act: inactive; MC4R barr agon: -1; MC4R antag cAMP: 4; Beta apoptosis: 3; CSC inhib: -4; TMEM16A reconf: inactive; TMEM16A Ca cntr: inactive; YFP-HEK293 quench: -1.2; ClC-1 rat inh: -15
